{"data": "Measured values of several laboratories", "observed": "microbial growth", "note": "Protocols differ between the studies behind these lines."}
{"Structure (SMILES)": "CNC(=O)c1cc(Oc2ccc(NC(=O)Nc3c(C)cccc3Cl)cc2)ccn1", "organism": "Staphylococcus aureus", "system": "NCTC8325", "MIC": "> 100 µM"}
{"Structure (SMILES)": "O=c1[nH]c(NCc2ccc(Cl)c(Cl)c2)nc2ncn(CCCCCN3CCOCC3)c12", "organism": "Lactobacillus acidophilus", "test": "agar dilution", "setting": "48 h", "MIC": "2 µg/mL"}
{"Structure (SMILES)": "O=C1NC(=S)S/C1=C\\c1ccc(-c2ccc(N(c3ccccc3)c3ccccc3)cc2)c2ccccc12", "organism": "Micrococcus luteus", "test": "broth dilution", "system": "ATCC10240", "MIC": "250 µg/mL"}
{"Structure (SMILES)": "O=c1[nH]c(NCc2ccc(Cl)c(Cl)c2)nc2ncn(CCN3CCOCC3)c12", "organism": "Lactobacillus acidophilus", "test": "agar dilution", "setting": "48 h", "MIC": "4 µg/mL"}
{"Structure (SMILES)": "CC1=NN(CNC(=O)c2ccccc2)C(=O)C1=NNn1c(-c2ccccc2)nc2ccccc2c1=O", "organism": "Micrococcus luteus", "test": "broth dilution", "setting": "24 h", "MIC": "51.9 µM"}
{"Structure (SMILES)": "Cc1cnc(-c2cnc(NCCNc3ccc(C#N)cn3)nc2-c2ccc(Cl)cc2Cl)[nH]1", "organism": "Staphylococcus aureus", "system": "NCTC8325", "MIC": "> 30 µM"}
{"Structure (SMILES)": "O=C(O)CN1C(=O)/C(=C/c2ccc(-c3ccc(N(c4ccccc4)c4ccccc4)cc3)c3ccccc23)NC1=S", "organism": "Micrococcus luteus", "test": "broth dilution", "system": "ATCC10240", "MIC": "> 1000 µg/mL"}
{"Structure (SMILES)": "COC(=O)c1sc(C(C)(C)C)cc1NC(=O)Nc1ccc(C)cc1", "organism": "Staphylococcus aureus", "system": "NCTC8325", "MIC": "> 100 µM"}
{"Structure (SMILES)": "CC1=NN(CNc2ccc(O)cc2)C(=O)C1=NNn1c(-c2ccccc2)nc2ccccc2c1=O", "organism": "Micrococcus luteus", "test": "broth dilution", "setting": "24 h", "MIC": "53.5 µM"}
{"Structure (SMILES)": "O=C(O)CN1C(=O)/C(=C/c2ccc(-c3ccc(N(c4ccccc4)c4ccccc4)cc3)cc2)NC1=S", "organism": "Micrococcus luteus", "test": "broth dilution", "system": "ATCC10240", "MIC": "1.95 µg/mL"}
{"Structure (SMILES)": "O=C(N[C@H](CO)[C@H](O)c1ccc([N+](=O)[O-])cc1)C(Cl)Cl", "organism": "Micrococcus flavus", "test": "broth dilution", "MIC": "7 µg/mL"}
{"Structure (SMILES)": "C/C=C(\\C)c1cc(OC(=O)c2c(O)c(C)c(O)c(Cl)c2/C(C)=C/C)c(C)c(O)c1C(=O)O", "organism": "Micrococcus luteus", "test": "broth dilution", "system": "ML01", "MIC": "32 µg/mL"}
{"Structure (SMILES)": "CC1=NN(CNc2ccc(Cl)cc2)C(=O)C1=NNn1c(-c2ccccc2)nc2ccccc2c1=O", "organism": "Micrococcus luteus", "test": "broth dilution", "setting": "24 h", "MIC": "103 µM"}
{"Structure (SMILES)": "O=C1NC(=S)S/C1=C\\c1c2ccccc2c(-c2ccc(N(c3ccccc3)c3ccccc3)cc2)c2ccccc12", "organism": "Micrococcus luteus", "test": "broth dilution", "system": "ATCC10240", "MIC": "> 1000 µg/mL"}
{"Structure (SMILES)": "CNC(=O)c1cc(COc2nnc(Nc3ccc(Cl)cc3)c3ccoc23)ccn1", "organism": "Staphylococcus aureus", "system": "NCTC8325", "MIC": "> 30 µM"}
{"Structure (SMILES)": "O=C1NC(=S)N/C1=C\\c1ccc(-c2ccc(N(c3ccccc3)c3ccccc3)cc2)cc1", "organism": "Micrococcus luteus", "test": "broth dilution", "system": "ATCC10240", "MIC": "62.5 µg/mL"}
{"Structure (SMILES)": "COc1cc2c(N3CCN(C(=O)Nc4ccc(OC(C)C)cc4)CC3)ncnc2cc1OCCCN1CCCCC1", "organism": "Staphylococcus aureus", "system": "NCTC8325", "MIC": "> 30 µM"}
